Measured values taken from ChEMBL document CHEMBL1938242, “In vivo evaluation of oral anti-tumoral effect of 3,4-dihydroquinazoline derivative on solid tumor” (Bioorg Med Chem Lett, 2012).
pIC50: −log10 of the molar value. Calls of active or inactive are those of the source. The rule behind the calls is not given here.

What was measured:
Mus musculus [1] = test: Toxicity in athymic nu/nu BALB/c mouse bearing human A549 cells assessed as change in total body weight at 10 mg/kg, ip administered twice per week for consecutive 39 days; assay type: organism-based; design: dose 10 mg/kg, route intraperitoneal; details: in vivo, 936 h
Outline: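 Mice bearing A549 s.c. flank xenografts, n = 5 per group, given 10 mg/kg ip in ethanol:Cremophor EL:water 1:1:18, twice weekly over 39 days starting day 8. Total body weights tracked through the study and compared with vehicle control. Mean ± SE.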

A549 [2] = test: Antitumor activity against human A549 cells xenografted in athymic nu/nu BALB/c mouse assessed as tumor growth inhibition at 10 mg/kg, ip administered twice per week for consecutive 39 days; assay type: functional; details: 936 h, route intraperitoneal, read-out: GI
Outline: (§1)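 A549 s.c. flank xenografts (5 × 10⁶ cells) in BALB/c nu/nu mice, n = 5. From day 8, given 10 mg/kg ip in ethanol:Cremophor EL:water 1:1:18, twice weekly for 39 days. Excised tumors weighed at the end. Inhibition % = 100 × (C − T)/C using mean tumor weights versus vehicle. Mean ± SE.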

A549 [3] = test: Antitumor activity against human A549 cells xenografted in athymic nu/nu BALB/c mouse assessed as decrease in tumor weight at 10 mg/kg, ip administered twice per week for consecutive 39 days (reference value: 0.358 +/- 0.052 g); assay type: functional; details: route intraperitoneal; outline: as §1
A549 [4] = test: Antitumor activity against human A549 cells xenografted in athymic nu/nu BALB/c mouse assessed as decrease in tumor volume at 10 mg/kg, ip administered twice per week for consecutive 39 days (reference value: 224.40 +/- 60.34 mm3); assay type: functional; details: route intraperitoneal
A549 [5] = test: Antitumor activity against human A549 cells xenografted in athymic nu/nu BALB/c mouse assessed as decrease in tumor volume at 5 mg/kg, po administered 5 times weekly for consecutive 39 days (reference value: 224.40 +/- 60.34 mm3); assay type: functional
Outline: (§2)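 A549 cells (5 × 10⁶) injected s.c. into the left flank of BALB/c nu/nu mice, n = 5 per group. At day 8 (nodules ca. 3 mm³), oral dosing at 1 or 5 mg/kg in ethanol:Cremophor EL:water 1:1:18, five times weekly for 39 days. Caliper measurement weekly; volume from length, width and height. Mean ± SE; Dunnett's test versus vehicle.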

A549 [6] = test: Antitumor activity against human A549 cells xenografted in athymic nu/nu BALB/c mouse assessed as tumor growth inhibition at 1 mg/kg, po administered 5 times weekly for consecutive 39 days; assay type: functional; details: A549, 936 h, read-out: GI
A549 [7] = test: Antitumor activity against human A549 cells xenografted in athymic nu/nu BALB/c mouse assessed as decrease in tumor weight at 1 mg/kg, po administered 5 times weekly for consecutive 39 days (reference value: 0.358 +/- 0.052 g); assay type: functional
A549 [8] = test: Antitumor activity against human A549 cells xenografted in po dosed athymic nu/nu BALB/c mouse assessed as decrease in tumor volume administered 5 times weekly for consecutive 39 days; assay type: functional, organism-based; outline: as §2
Mus musculus [9] = test: Antinociceptive activity in po dosed mouse assessed as inhibition of acetic acid-induced writhing measured every 5 mins for 20 mins pretreated 1 hr before acetic acid challenge; assay type: functional, organism-based
Outline: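 Mice (n = 7 per group) given 10 or 50 mg/kg orally; 1 h later injected ip with 0.7% (v/v) acetic acid, 10 mL/kg. After a 5-min delay, writhes counted for 20 min. Comparison with vehicle controls by Dunnett's test; mean ± S.D.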

A549 [10] = test: Antitumor activity against human A549 cells xenografted in athymic nu/nu BALB/c mouse assessed as decrease in tumor volume at 5 mg/kg, po administered 5 times weekly for consecutive 39 days relative to paclitaxel; assay type: functional; outline: as §2
A549 [11] = test: Antitumor activity against human A549 cells xenografted in athymic nu/nu BALB/c mouse assessed as decrease in tumor weight at 5 mg/kg, po administered 5 times weekly for consecutive 39 days (reference value: 0.358 +/- 0.052 g); assay type: functional
Mus musculus [12] = test: Antinociceptive activity in po dosed mouse assessed as time of latency at 10 or 50 mg/kg, po administered 1 hr before hot plate test; assay type: functional, organism-based; design: dose 50 mg/kg
Outline: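 Mice (n = 10 per group) given 10 or 50 mg/kg orally; 1 h later placed on a hot plate at 55 ± 0.5 °C. Latency recorded at 0 and 30 min. Comparison with vehicle control by Dunnett's test; mean ± S.D.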

[13] = target: Voltage-dependent N-type calcium channel subunit alpha-1B (Homo sapiens, UniProt Q00975); test: Inhibition of N-type calcium channel alpha 1 B
Chain of Voltage-dependent N-type calcium channel subunit alpha-1B (Q00975 whole entry): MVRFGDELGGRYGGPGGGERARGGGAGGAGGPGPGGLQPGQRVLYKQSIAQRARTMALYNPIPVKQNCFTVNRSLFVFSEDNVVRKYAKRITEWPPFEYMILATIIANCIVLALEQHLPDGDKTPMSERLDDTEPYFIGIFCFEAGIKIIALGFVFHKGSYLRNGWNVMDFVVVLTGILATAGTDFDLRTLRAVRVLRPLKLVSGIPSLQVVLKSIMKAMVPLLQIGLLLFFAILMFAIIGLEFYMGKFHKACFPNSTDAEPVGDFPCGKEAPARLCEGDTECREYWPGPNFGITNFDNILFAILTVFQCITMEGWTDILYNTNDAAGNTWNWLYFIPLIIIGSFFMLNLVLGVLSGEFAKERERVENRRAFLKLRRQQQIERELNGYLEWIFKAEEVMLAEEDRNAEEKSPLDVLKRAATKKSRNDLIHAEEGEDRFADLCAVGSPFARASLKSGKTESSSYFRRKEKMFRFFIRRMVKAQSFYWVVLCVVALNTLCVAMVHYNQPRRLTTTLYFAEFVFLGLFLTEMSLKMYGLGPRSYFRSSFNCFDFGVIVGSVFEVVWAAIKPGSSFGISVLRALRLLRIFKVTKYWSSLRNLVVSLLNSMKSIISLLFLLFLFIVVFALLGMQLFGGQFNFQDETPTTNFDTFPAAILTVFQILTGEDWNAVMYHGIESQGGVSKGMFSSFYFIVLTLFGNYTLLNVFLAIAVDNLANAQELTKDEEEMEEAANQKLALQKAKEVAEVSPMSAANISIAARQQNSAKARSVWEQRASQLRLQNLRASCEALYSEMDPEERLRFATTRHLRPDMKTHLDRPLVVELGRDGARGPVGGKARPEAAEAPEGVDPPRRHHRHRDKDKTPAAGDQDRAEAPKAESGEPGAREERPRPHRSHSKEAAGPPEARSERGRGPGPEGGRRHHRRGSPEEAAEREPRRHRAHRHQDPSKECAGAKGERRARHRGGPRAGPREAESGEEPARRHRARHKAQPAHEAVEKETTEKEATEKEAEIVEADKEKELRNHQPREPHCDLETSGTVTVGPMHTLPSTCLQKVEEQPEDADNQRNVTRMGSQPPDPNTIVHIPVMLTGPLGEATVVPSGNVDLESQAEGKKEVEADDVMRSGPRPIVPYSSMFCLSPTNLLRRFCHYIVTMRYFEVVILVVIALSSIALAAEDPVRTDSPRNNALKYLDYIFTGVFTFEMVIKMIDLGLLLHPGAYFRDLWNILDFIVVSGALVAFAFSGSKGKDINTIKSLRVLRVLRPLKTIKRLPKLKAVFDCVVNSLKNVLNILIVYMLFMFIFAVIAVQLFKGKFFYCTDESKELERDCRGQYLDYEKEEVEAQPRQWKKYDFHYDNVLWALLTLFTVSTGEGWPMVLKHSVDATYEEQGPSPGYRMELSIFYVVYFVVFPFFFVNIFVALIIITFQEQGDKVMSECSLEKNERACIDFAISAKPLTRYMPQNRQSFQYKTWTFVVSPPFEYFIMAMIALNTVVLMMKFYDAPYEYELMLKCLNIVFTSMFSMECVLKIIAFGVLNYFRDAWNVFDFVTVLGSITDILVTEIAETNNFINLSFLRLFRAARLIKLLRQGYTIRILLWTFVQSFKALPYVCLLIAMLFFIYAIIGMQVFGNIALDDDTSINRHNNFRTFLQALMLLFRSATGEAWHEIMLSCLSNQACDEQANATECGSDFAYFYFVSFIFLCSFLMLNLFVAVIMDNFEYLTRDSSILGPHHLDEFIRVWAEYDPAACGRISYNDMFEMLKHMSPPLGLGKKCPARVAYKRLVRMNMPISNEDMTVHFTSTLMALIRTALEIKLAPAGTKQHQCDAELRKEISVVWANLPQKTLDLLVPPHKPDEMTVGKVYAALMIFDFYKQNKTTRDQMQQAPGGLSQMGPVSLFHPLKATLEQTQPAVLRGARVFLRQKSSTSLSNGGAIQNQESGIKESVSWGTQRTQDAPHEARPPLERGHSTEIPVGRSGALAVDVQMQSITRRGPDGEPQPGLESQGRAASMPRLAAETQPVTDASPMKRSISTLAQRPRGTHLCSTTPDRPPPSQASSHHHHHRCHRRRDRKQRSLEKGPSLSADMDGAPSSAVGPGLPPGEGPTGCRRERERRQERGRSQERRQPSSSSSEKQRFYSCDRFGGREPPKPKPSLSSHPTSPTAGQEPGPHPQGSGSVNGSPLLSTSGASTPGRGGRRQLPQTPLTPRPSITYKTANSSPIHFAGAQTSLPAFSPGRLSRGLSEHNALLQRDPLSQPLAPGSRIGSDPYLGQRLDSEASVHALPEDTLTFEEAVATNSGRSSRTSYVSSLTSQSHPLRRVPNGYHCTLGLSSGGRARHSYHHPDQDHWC

Mus musculus [14] = test: Toxicity in athymic nu/nu BALB/c mouse bearing human A549 cells assessed as decrease in body weight at 5 mg/kg, po administered 5 times weekly for consecutive 39 days measured on day 19 to 22 post dosing; details: in vivo, 936 h
A549 [15] = test: Antitumor activity against human A549 cells xenografted in athymic nu/nu BALB/c mouse assessed as decrease in tumor volume at 1 mg/kg, po administered 5 times weekly for consecutive 39 days (reference value: 224.40 +/- 60.34 mm3); assay type: functional; outline: as §2
Mus musculus [16] = test: Toxicity in athymic nu/nu BALB/c mouse bearing human A549 cells assessed as change in total body weight at 1 to 5 mg/kg, po administered 5 times weekly for consecutive 39 days; assay type: organism-based; design: dose 1-5 mg/kg, route oral; details: in vivo, 936 h
Outline: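 A549 cells (5 × 10⁶ cells/mL) were injected s.c. into the left flank of BALB/c nu/nu nude mice. After 8 days, once nodules were visible (ca. 3 mm³), mice got oral doses in ethanol:Cremophor EL:distilled water (1:1:18) five times per week for 39 days, with vehicle-only controls (n = 5/group). Total body weights were followed over the period (mean ± SE; Dunnett's test versus control).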

A549 [17] = test: Antitumor activity against human A549 cells xenografted in athymic nu/nu BALB/c mouse assessed as tumor growth inhibition at 5 mg/kg, po administered 5 times weekly for consecutive 39 days; assay type: functional; details: A549, 936 h, read-out: GI
Mus musculus [18] = test: Antinociceptive activity in po dosed mouse assessed as time of latency at 100 mg/kg, po administered 1 hr before hot plate test; assay type: functional, organism-based; design: dose 100 mg/kg

## CC(=O)O[C@H]1C(=O)[C@@]2(C)[C@H]([C@H](OC(=O)c3ccccc3)[C@]3(O)C[C@H](OC(=O)[C@H](O)[C@@H](NC(=O)c4ccccc4)c4ccccc4)C(C)=C1C3(C)C)[C@]1(OC(C)=O)CO[C@@H]1C[C@@H]2O [PACLITAXEL]
Mus musculus [1]
  Activity: Non-toxic
A549 [2]
  inhibition in vivo at 10 mg/kg: 53%
A549 [3]
  Activity: 0.17 g
A549 [4]
  Activity: 22.9 mm3

## CN(C)CCCCCN(C)C1=Nc2ccccc2C(CC(=O)NCc2ccccc2)N1c1ccc(-c2ccccc2)cc1.Cl.Cl (stereo not drawn)
A549 [5]
  Activity: 7.9 mm3
A549 [6]
  inhibition in vivo at 1 mg/kg: 60%
A549 [7]
  Activity: 0.142 g
A549 [8]
  Activity: Dose-dependent effect
Mus musculus [9]
  Activity: Dose-dependent effect
A549 [10]
  fold change (FC): 3
A549 [11]
  Activity: 0.12 g
Mus musculus [12]
  Activity: inactive
[13]
  pIC50: 5.31
Mus musculus [14]
  Activity: Toxic
A549 [15]
  Activity: 27.05 mm3
Mus musculus [16]
  Activity: Non-toxic
A549 [17]
  inhibition in vivo at 5 mg/kg: 67%

## CC(C)Cc1ccc(C(C)C(=O)O)cc1 (stereo not drawn)
Mus musculus [18]
  Activity: Active
